This note sets out measurements from ChEMBL document CHEMBL4014344, “Discovery of the Soluble Guanylate Cyclase Stimulator Vericiguat (BAY 1021189) for the Treatment of Chronic Heart Failure” (J Med Chem, 2017).

The source made the active and inactive calls. The calls are words filed in the database; no cut-off is given here. Some results are limits rather than exact numbers.

The test system of series [1] is Saphenous artery. Description: Vasorelaxant activity in nirate-tolerant Chinchilla rabbit saphenous artery ring administered at the beginning of the last resting period of 28 mins in presence of sorbide dinitrate. Type of series: functional. The note with it: Oryctolagus cuniculus.
Series [2] deals with T1, Cytochrome P450 3A4 (Homo sapiens, UniProt P08684). Description: Inhibition of human liver microsomes CYP3A4 using midazolam as substrate. The class given is ADME.
Series [3] in a line: Clearance in iv dosed Wistar rat blood after 24 hrs by LC-MS analysis. The class given is ADME, organism-based. As to conditions: whole blood. In short, it runs like this: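 Male Wistar rats and female beagle dogs. iv in plasma/DMSO (rat) or H2O/PEG 400/EtOH (dog). Oral gavage in H2O/PEG 400/EtOH for both. Rats jugular-catheterised ≥1 d before dosing. Usually >10 blood samples, at least two after 24 h. Plasma quantified by LC-MS with internal standard. CL, t1/2, Vss and F calculated from plasma curves. Blood clearance via blood/plasma ratio (20 min blood incubation).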

Series [4] has as its system Rattus norvegicus. Description: Antihypertensive activity in L-NAME-treated renin transgenic rat co-expressing RenTG(mRRen2)27 assessed as reduction in Kim-1 expression at 3 to 10 mg/kg administered qd via oral gavage up to 21 days. Type of series: functional, organism-based. In short, it runs like this: (§1)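 Male RenTG(mRRen2)27 rats, 8 weeks old, given L-NAME in drinking water (50 mg/L) throughout. Randomised to placebo (2 mL/kg qd, n = 20) or 3 and 10 mg/kg/day po by gavage qd (n = 15 per group). Tail-cuff blood pressure on day 0, 7, 14 and 21. Plasma taken at day 22 end. Unpaired t test, mean ± SEM.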

Series [5] concerns the target T1, Cytochrome P450 3A4. The experiment in a line: Inhibition of human liver microsomes CYP3A4 using testosterone as substrate preincubated with compound followed by substrate addition. Type of series: ADME.
The target in series [6] is T2, Cytochrome P450 2A6 (Homo sapiens, UniProt P11509).
T2 sequence (P11509 whole entry): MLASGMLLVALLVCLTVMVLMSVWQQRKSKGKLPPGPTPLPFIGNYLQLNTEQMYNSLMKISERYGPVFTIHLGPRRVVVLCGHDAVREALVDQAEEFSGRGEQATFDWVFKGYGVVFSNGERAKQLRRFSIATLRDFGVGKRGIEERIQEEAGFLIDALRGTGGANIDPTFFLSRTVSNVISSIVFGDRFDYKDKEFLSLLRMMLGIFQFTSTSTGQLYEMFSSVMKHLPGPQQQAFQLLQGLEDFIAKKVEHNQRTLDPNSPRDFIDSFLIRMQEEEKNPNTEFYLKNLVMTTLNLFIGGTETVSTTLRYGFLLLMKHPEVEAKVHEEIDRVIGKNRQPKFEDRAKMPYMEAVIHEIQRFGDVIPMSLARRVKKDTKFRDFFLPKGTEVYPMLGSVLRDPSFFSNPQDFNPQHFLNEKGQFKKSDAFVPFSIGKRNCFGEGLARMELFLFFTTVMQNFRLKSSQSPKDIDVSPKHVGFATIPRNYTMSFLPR
Description: Inhibition of human liver microsomes CYP2A6 using coumarin as substrate. Type of series: ADME.

Series [7] concerns the target T3, Cytochrome P450 2C8 (Homo sapiens, UniProt P10632).
T3 sequence (P10632 whole entry): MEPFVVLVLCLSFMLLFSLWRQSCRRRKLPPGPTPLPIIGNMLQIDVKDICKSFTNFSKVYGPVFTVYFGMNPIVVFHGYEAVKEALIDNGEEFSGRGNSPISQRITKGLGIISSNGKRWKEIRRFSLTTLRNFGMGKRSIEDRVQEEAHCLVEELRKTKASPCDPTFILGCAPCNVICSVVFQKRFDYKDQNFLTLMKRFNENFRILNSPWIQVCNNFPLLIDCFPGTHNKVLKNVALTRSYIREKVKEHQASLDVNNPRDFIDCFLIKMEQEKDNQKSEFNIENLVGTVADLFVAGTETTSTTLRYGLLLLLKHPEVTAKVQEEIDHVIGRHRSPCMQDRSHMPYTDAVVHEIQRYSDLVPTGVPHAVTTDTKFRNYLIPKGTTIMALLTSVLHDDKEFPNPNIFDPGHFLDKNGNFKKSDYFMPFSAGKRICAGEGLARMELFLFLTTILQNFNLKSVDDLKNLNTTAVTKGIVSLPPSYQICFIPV
Description: Inhibition of human liver microsomes CYP2C8 using amodiaquine as substrate. The class given is ADME.

Series [8] is described as follows: Stimulation of rat sGC expressed in CHO cells using GTP as substrate assessed as increase in cGMP formation treated for 6 mins in presence of 100 nM SNAP by luminescence assay. Type of series: cell-based. In short, it runs like this:
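CHO reporter cells overexpressing sGC, cultured 1 or 2 d, then loaded 3 h with coelenterazine in calcium-free Tyrode. Compound serial dilutions applied 6 min. Calcium added (final 3 mM) and luminescence read for 40 s by CCD camera. SNAP co-applied at 30 or 100 nM where stated. ODQ condition: 10 μM ODQ pretreatment for 3 h.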

Series [9] deals with Rattus norvegicus. The experiment in a line: Effect on mortality in L-NAME-treated renin transgenic rat co-expressing RenTG(mRRen2)27 assessed as survival rate at 10 mg/kg administered qd via oral gavage up to 21 days (reference value: 25%). Type of series: functional. The note with it: 504 h.
Series [10] concerns Rattus norvegicus. Description: Antihypertensive activity in L-NAME-treated renin transgenic rat co-expressing RenTG(mRRen2)27 assessed as reduction in proteinuria administered qd via oral gavage up to 21 days. The class given is functional. In short, it runs like this:
as §1

T1 sequence (P08684 whole entry): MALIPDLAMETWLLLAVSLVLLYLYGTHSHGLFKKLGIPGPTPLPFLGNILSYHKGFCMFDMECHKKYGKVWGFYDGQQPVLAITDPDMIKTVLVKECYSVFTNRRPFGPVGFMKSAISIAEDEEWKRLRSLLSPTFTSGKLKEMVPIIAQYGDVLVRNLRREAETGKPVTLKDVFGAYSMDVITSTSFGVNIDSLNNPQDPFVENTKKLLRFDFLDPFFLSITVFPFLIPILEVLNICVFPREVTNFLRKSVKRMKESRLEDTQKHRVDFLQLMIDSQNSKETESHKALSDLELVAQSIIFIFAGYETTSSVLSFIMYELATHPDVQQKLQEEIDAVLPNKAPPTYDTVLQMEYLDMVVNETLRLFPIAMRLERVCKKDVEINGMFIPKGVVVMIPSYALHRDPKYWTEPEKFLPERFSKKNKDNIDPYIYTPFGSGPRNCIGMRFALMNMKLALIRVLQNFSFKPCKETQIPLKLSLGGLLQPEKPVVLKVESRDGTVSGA

Take `COC(=O)Nc1c(N)nc(-c2nn(Cc3ccccc3F)c3ncc(F)cc23)nc1N` [VERICIGUAT]: the IC50 in series [1] is 5.8 nM; in [2] it was over 50 µM; in series [5] it was over 50 µM; in [6], over 50 µM; in [7] it was over 50 µM. In series [3], this compound had a clearance of 5 mL/min/kg. Besides, in series [4], the outcome was Active. For the same compound, in series [8], the EC50 is 10.6 nM. Besides, in [9], the survival at 10 mg/kg turned out to be 90%. In series [10], the Activity result is “Dose-dependent effect”.
